B1: Osa-1-4 twister ribozyme (parent)
chain: CCGCCUAACACUGCCAAUGCCGGUCCCAAGCCCGGAUAAAAGUGGAGGGGGCGG

In the data set the parent is B1. Kind of data set: self-cleavage, relative activity (ratio to wild type); higher = more cleavage; co-transcriptional. In a few lines: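 Values are relative activity: the fraction cleaved, normalised to wild type. A doped DNA template for a 54-nucleotide twister ribozyme from Oryza sativa had 97 % wild-type base and 1 % of each other base at the 48 positions downstream of the cleavage site. The RNA was transcribed in vitro for 2 h at 37 °C so that it could cleave itself co-transcriptionally, then sequenced deeply, with cleavage status scored from the presence or absence of upstream sequence in reads.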
A16C C52G: the self-cleavage worked out at 0.96.

For the variant A16C C52U, the self-cleavage came out at 0.98. As for A16C C52A, the self-cleavage amounted to 0.9.

On to A16G C15G, for which the self-cleavage is 0.78.

On to A16G C15A, for which the self-cleavage is 0.61. For A16C A46G the value was 0.06; for A16C A46U, 0.07. For A16C A46C the value was 0.06; for C15U, 0.53. Turning to C15U G50C, the self-cleavage turned out to be 0.23. For C15U G50A the value was 0.47; for C15U G50U, 0.43; for A16C G48U, 0.06. The figure for A16C G48A is 0.06. For A16C G48C the value was 0.07; for A16G, 1.01.

Turning to A16C, the self-cleavage turned out to be 0.97. As for A16C A7C, the self-cleavage was 0.07. For the variant A16C A7G, the self-cleavage stood at 0.17. Turning to A16C A7U, the self-cleavage is 0.15. A16C G30A: the self-cleavage came out at 0.04. For A16C G30C the value was 0.05; for A16C G30U, 0.04; for C15U G51U, 0.07.

With C15U G51A, the self-cleavage came to 0.15. The figure for C15U G51C is 0.04; for C15U G44A it is 0.08; for C15U G44C it is 0.23.

C15U G44U: the self-cleavage turned out to be 0.16. For A16G A7U the value was 0.13; for A16G A7G, 0.61; for A16G A7C, 0.08.

Turning to A16C A39U, the self-cleavage amounted to 0.95.

Regarding A16C A39G, the self-cleavage came to 0.95.

Turning to A16C A39C, the self-cleavage stood at 0.89. The figure for A16G C9G is 0.92; for A16G C9A it is 0.59; for A16G C9U it is 0.84. The figure for C15U C20A is 0.45. On to C15U C20U, for which the self-cleavage was 0.54. For C15U C20G the value was 0.05; for A16C A8U, 0.19; for A16C A8C, 0.13. The figure for A16C A8G is 0.36; for A16G A38G it is 0.97. On to A16G A38U, for which the self-cleavage stood at 1.05. Turning to A16G A38C, the self-cleavage is 0.98. For A16C A36U the value was 0.99; for A16C A36G, 1.01. For A16C A36C the value was 0.33; for A16C G35A, 0.61; for A16C G35U, 0.64. The figure for A16C G35C is 0.17.

In the case of C15G G47C, the self-cleavage came out at 0.06. The figure for C15G G47A is 0.08; for C15G G47U it is 0.09.

With A16C C31G, the self-cleavage worked out at 0.1. As for A16C C31A, the self-cleavage is 0.04.

For A16C C31U, the self-cleavage is 0.55. For A16C C14G the value was 0.29. Take A16C C14A: the self-cleavage stood at 0.08. A16C C14U: the self-cleavage came to 0.27. The figure for A16C A28U is 0.76; for A16C A28C it is 0.83. The figure for A16C A28G is 0.16. Regarding A16G A17C, the self-cleavage was 0.91. The figure for A16G A17G is 0.92.

A16G A17U: the self-cleavage came to 0.94. The figure for C15U C33G is 0.03. Turning to C15U C33U, the self-cleavage is 0.06.

Regarding C15U C33A, the self-cleavage came out at 0.05.

As to C15G G34A, the self-cleavage came to 0.27. In the case of C15G G34C, the self-cleavage was found to be 0.18. For C15G G34U the value was 0.13; for A16C G50U, 0.97; for A16C G50A, 0.71.

Regarding A16C G50C, the self-cleavage was 0.82.

A16C A38C: the self-cleavage amounted to 1.01. For A16C A38G the value was 0.96; for A16C A38U, 1.01; for A16C G47C, 0.05. The figure for A16C G47U is 0.13; for A16C G47A it is 0.14.

Take C15U C31U: the self-cleavage turned out to be 0.06.

Regarding C15U C31G, the self-cleavage was 0.06. On to C15U C31A, for which the self-cleavage turned out to be 0.03.

For the variant C15U G35C, the self-cleavage came to 0.07. For C15U G35A the value was 0.59; for C15U G35U, 0.35. Take A16C A17U: the self-cleavage was 0.98.

For A16C A17C, the self-cleavage turned out to be 0.87. With A16C A17G, the self-cleavage is 0.9. The figure for A16C G19A is 0.62; for A16C G19C it is 0.13. For A16C G19U the value was 0.19; for C15G G42C, 0.08. For C15G G42U the value was 0.05; for C15G G42A, 0.12; for A16C U12C, 0.44. For A16C U12G, the self-cleavage turned out to be 0.09.

For the variant A16C U12A, the self-cleavage is 0.71. Take A16C G13C: the self-cleavage is 0.04. As to A16C G13U, the self-cleavage was found to be 0.04. For A16C G13A the value was 0.08; for C15U C27A, 0.07. For C15U C27G the value was 0.06. For C15U C27U the value was 0.08; for C15U U12G, 0.1. Regarding C15U U12A, the self-cleavage was determined as 0.11. For the variant C15U U12C, the self-cleavage was determined as 0.06. For A16C A40C the value was 0.07. Consider A16C A40G, for which the self-cleavage is 0.54. As to A16C A40U, the self-cleavage amounted to 0.52. For C15U G19C the value was 0.12; for C15U G19U, 0.46; for C15U G19A, 1.03. On to A16C G54A, for which the self-cleavage was 0.86. In the case of A16C G54C, the self-cleavage came out at 0.82. For A16C G54U the value was 0.88; for A16G A40U, 0.88. For the variant A16G A40G, the self-cleavage stood at 0.77.

As for A16G A40C, the self-cleavage is 0.11. For C15U G47U the value was 0.05; for C15U G47C, 0.05; for C15U G47A, 0.06. Regarding C15U G13U, the self-cleavage came to 0.02. For C15U G13C, the self-cleavage was 0.02. In the case of C15U G13A, the self-cleavage amounted to 0.05.

As to A16G A29U, the self-cleavage was 0.27. On to A16G A29G, for which the self-cleavage is 0.39.

For the variant A16G A29C, the self-cleavage was found to be 0.08. With A16C A41C, the self-cleavage stood at 0.74.

Take A16C A41G: the self-cleavage was found to be 0.63.

Consider A16C A41U, for which the self-cleavage was 0.97. For C15U G53U the value was 0.1; for C15U G53A, 0.12. The figure for C15U G53C is 0.05; for A16C G53A it is 0.65; for A16C G53C it is 0.09. The figure for A16C G53U is 0.25; for C15G G49U it is 0.06; for C15G G49A it is 0.07. Take C15G G49C: the self-cleavage worked out at 0.05. On to A16G A46G, for which the self-cleavage was 0.1. As for A16G A46C, the self-cleavage is 0.15. For A16G A46U the value was 0.11. As for A16G A39C, the self-cleavage is 1.01. The figure for A16G A39U is 0.97; for A16G A39G it is 0.9; for C15U G49A it is 0.05. Regarding C15U G49U, the self-cleavage worked out at 0.04. For C15U G49C the value was 0.04; for A16C G22A, 0.76. For A16C G22C the value was 0.07; for A16C G22U, 0.31. The figure for A16C G34U is 0.34; for A16C G34C it is 0.23; for A16C G34A it is 0.44. As for A16C U43C, the self-cleavage amounted to 0.33. Take A16C U43G: the self-cleavage worked out at 0.16. For A16C U43A the value was 0.7.

Regarding A16C C25A, the self-cleavage was determined as 0.08. For A16C C25U the value was 0.72.

On to A16C C25G, for which the self-cleavage amounted to 0.1. Regarding C15G U24G, the self-cleavage amounted to 0.02.

For the variant C15G U24C, the self-cleavage stood at 0.09.

Consider C15G U24A, for which the self-cleavage was 0.07.

For the origin of these results see the RNAGym collection of RNA variant scans (doi:10.1002/anie.201605470).
